High-throughput results: PubChem, several laboratories
This is a sample that favours compounds with a hit; in the whole collection about 2.3% have one here.
CAL PDZ FP-1: CAL PDZ peptide-binding inhibitors, primary screen, biochemical, fluorescence polarization, Cer-tagged CAL PDZ, HTS | AID 504414, 2011 | inhibition, % at 20 µM | purified CAL PDZ, TMR-peptide fluorescence polarization, 1 h | 0.02% of 330,000 active;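 active = highest replicate inhibition of at least 40%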
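System: purified tagged CAL PDZ domain construct (CerCALP). Schedule: 1 h incubation at room temperature before polarization reading. Medium: 25 mM sodium phosphate pH 7.4, 150 mM NaCl, TCEP, IgG, Thesit. Read-out: percent inhibition from loss of millipolarization. Measured by: FP readout, S and P plane fluorescence. Probe or stimulus: fluorescent TMR peptide probe.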
CAL PDZ FP-2: untagged CAL PDZ binding inhibitors, primary screen, biochemical, fluorescence polarization, HTS; Golgi-associated PDZ and coiled-coil motif-containing protein (Homo sapiens), Q9HD26; purified CAL PDZ, TMR-peptide fluorescence polarization, 1 h; inhibition, % at 24.9 µM; 0.92% of 300,000 active; AID 602252, 2012;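 active = mean inhibition of at least 30% with at least half of replicates also reaching 30%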
SR-BI uptake up: activators of SR-BI mediated DiI-HDL uptake, primary screen, ldlA[mSR-BI] CHO cells, DiI fluorescence. 3 h; 100 = double the neutral-control signal. activation, % at 12.5 µM. 0.096% of 320,000 active;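 active = mean replicate activation of at least 60% and every replicate at or above 60%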
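System: CHO ldlA[mSR-BI] cells / Medium: HEPES-buffered (25 mM, pH 7.4) F12 plus 0.5% BSA / Probe or stimulus: labelled HDL, 10 µg/mL / Doses: single compound concentration, delivered by pin transfer / Schedule: 3 h, 37 °C / Measured by: DiI fluorescence, bottom read / Measure: cell-associated DiI fluorescence as measure of HDL uptake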
SR-BI DiI inh: inhibitors of SR-BI mediated HDL lipid uptake, primary screen, ldlA[mSR-BI] cells, fluorescence, single point. ldlA[mSR-BI] CHO cells, DiI-HDL uptake fluorescence, 3 h. Scavenger receptor class B member 1 (Mus musculus), Q61009. 0.96% of 320,000 active. inhibition, % at 12.5 µM;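 active = mean replicate inhibition of at least 70% and a set share of replicates each scoring 70 or more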
Target sequence (Q61009 whole entry, looked up): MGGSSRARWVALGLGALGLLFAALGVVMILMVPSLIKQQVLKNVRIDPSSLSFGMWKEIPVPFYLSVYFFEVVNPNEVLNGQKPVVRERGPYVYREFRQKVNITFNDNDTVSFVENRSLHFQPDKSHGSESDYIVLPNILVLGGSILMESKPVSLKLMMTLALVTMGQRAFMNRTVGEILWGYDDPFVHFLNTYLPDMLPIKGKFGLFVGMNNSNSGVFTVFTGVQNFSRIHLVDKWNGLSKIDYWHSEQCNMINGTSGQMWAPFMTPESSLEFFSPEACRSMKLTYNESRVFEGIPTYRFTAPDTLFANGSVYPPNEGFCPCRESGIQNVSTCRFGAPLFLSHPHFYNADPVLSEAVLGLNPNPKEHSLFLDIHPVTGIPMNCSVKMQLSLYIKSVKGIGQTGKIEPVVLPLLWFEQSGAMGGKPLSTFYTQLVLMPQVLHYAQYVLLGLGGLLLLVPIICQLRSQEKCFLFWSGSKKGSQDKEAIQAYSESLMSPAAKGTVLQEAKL
ATG4B inh: ATG4B protease inhibitors, primary screen, biochemical, fluorescence, uHTS; inhibition, % at 8.33 µM; 0.51% of 340,000 active; Cysteine protease ATG4B (Homo sapiens), Q9Y4P1; ATG4B cleavage of LC3-PLA2, NBD-HPC fluorescence, 1 h; in the data active = inhibition above about 40%
A number is an active result.

N#C/C(=N\Nc1ccccc1[N+](=O)[O-])C(=N)N1CCCCC1 was read as CAL PDZ FP-1 inactive, SR-BI uptake up inactive, SR-BI DiI inh inactive and ATG4B inh inactive.
Screening CCOC(=O)N1CCN(C(=O)CSc2nnc3[nH]c(=O)c(C)c(C)n23)CC1 returned CAL PDZ FP-1 inactive, CAL PDZ FP-2 inactive, SR-BI uptake up inactive, SR-BI DiI inh inactive and ATG4B inh inactive.
O=C(NNC(=S)NC(=O)c1ccccc1[N+](=O)[O-])c1ccccc1[N+](=O)[O-] was read as CAL PDZ FP-1 inactive, CAL PDZ FP-2 inactive, SR-BI uptake up inactive, SR-BI DiI inh inactive and ATG4B inh inactive.
`CN(CC(=O)Nc1ccccc1Cl)C(=O)CN1C(=O)NC(c2ccccc2)(c2ccccc2)C1=O` gave CAL PDZ FP-1 inactive, CAL PDZ FP-2 85, SR-BI uptake up inactive, SR-BI DiI inh inactive and ATG4B inh inactive.
`COc1cccc(C(=O)NCCS(=O)(=O)NC2CCCC2)c1` gave CAL PDZ FP-1 inactive, CAL PDZ FP-2 inactive, SR-BI uptake up inactive, SR-BI DiI inh inactive and ATG4B inh inactive.
Screening CCOC(=O)c1c(NC(=O)C(=O)N/N=C/c2ccccc2O)sc2c1CCCCC2 returned CAL PDZ FP-1 inactive, CAL PDZ FP-2 inactive, SR-BI uptake up inactive, SR-BI DiI inh 127 and ATG4B inh inactive.
For CCCCCC(=O)NC(=S)Nc1cccc(-c2nc3ncccc3o2)c1 the results were ATG4B inh inactive.
Screening O=C(NNC(=S)NC(=O)c1ccccc1[N+](=O)[O-])c1ccccc1O returned CAL PDZ FP-1 inactive, CAL PDZ FP-2 inactive, SR-BI uptake up inactive, SR-BI DiI inh 84 and ATG4B inh inactive.
COc1ccc(CCNC(=O)c2cccc(NC(=O)CC3SC(N4CCCCC4)=NC3=O)c2)cc1OC (configuration not stated) was read as CAL PDZ FP-1 inactive, CAL PDZ FP-2 inactive, SR-BI uptake up inactive, SR-BI DiI inh 77.5 and ATG4B inh inactive.
CC(=NNC(=S)N1CC2CCC(CC2)C1)c1ccncn1 was read as CAL PDZ FP-1 inactive, CAL PDZ FP-2 inactive, SR-BI uptake up inactive, SR-BI DiI inh inactive and ATG4B inh inactive.
CSc1cccc(NC(=O)CNC(=O)c2ccc3c(c2)OCO3)c1 was read as CAL PDZ FP-1 inactive, CAL PDZ FP-2 61.1, SR-BI uptake up inactive, SR-BI DiI inh inactive and ATG4B inh inactive.
For COc1ccccc1Nc1ccc(Nc2ccccc2OC)nn1 the results were CAL PDZ FP-1 inactive, CAL PDZ FP-2 inactive, SR-BI uptake up inactive, SR-BI DiI inh 81 and ATG4B inh inactive.
For O=C(Nc1sc2c(c1C(=O)O)CCCCC2)c1ccccc1 the results were CAL PDZ FP-1 inactive, SR-BI uptake up inactive, SR-BI DiI inh inactive and ATG4B inh inactive.
Screening O=C(Sc1n[nH]c(=O)[nH]c1=O)c1ccccc1 returned CAL PDZ FP-1 inactive, CAL PDZ FP-2 inactive, SR-BI uptake up inconclusive, SR-BI DiI inh inactive and ATG4B inh inactive.
Cc1ccc(C(=O)N/C(=C/c2ccc(-c3cccc([N+](=O)[O-])c3)o2)C(=O)NC(C)C)cc1 was read as CAL PDZ FP-1 inactive, CAL PDZ FP-2 inactive, SR-BI uptake up inactive, SR-BI DiI inh 83 and ATG4B inh inactive.
For COc1ccccc1/C=N/NC(=O)c1ccc(N(C)S(=O)(=O)c2ccccc2)cc1 the results were CAL PDZ FP-1 inactive, CAL PDZ FP-2 inactive, SR-BI uptake up inactive, SR-BI DiI inh 84 and ATG4B inh inactive.
Screening COc1cc(/C=C/C(=O)Nc2cc(C(F)(F)F)ccc2Cl)cc(OC)c1OC returned CAL PDZ FP-1 inactive, CAL PDZ FP-2 inactive, SR-BI uptake up inactive, SR-BI DiI inh 78 and ATG4B inh inactive.
Screening CCc1nnc(NC(=O)c2cccc(NC(=O)C(C)C)c2)s1 returned CAL PDZ FP-1 inactive, CAL PDZ FP-2 45, SR-BI uptake up inactive, SR-BI DiI inh inactive and ATG4B inh inactive.
`CCOC(=O)c1ccc(NC(=O)c2sc3nc(N4CCOCC4)c4c(c3c2N)CCCC4)cc1` gave CAL PDZ FP-1 inactive, CAL PDZ FP-2 inactive, SR-BI uptake up inactive, SR-BI DiI inh inactive and ATG4B inh inactive.
Screening Cc1cccc(Nc2nc(N)nc(N)c2N=O)c1 returned CAL PDZ FP-1 inactive, CAL PDZ FP-2 71, SR-BI uptake up inactive, SR-BI DiI inh inactive and ATG4B inh inactive.
Screening O=c1cc(-c2ccccc2Cl)oc2c(Br)ccc(O)c12 returned CAL PDZ FP-1 inactive, CAL PDZ FP-2 inactive, SR-BI uptake up inactive, SR-BI DiI inh inactive and ATG4B inh inactive.
COc1ccc(Br)cc1CN(C)C(=O)c1ccccc1SCC(=O)N1CCCC1 was read as CAL PDZ FP-1 inactive, SR-BI uptake up inactive, SR-BI DiI inh inactive and ATG4B inh inactive.
C=C(CN(C)C)C(=O)c1ccc2c(c1)OCO2 was read as CAL PDZ FP-1 inactive, CAL PDZ FP-2 inactive, SR-BI uptake up inactive, SR-BI DiI inh 109 and ATG4B inh inactive.
NC(=S)N/N=C1\CCSc2ccc(Cl)cc21 was read as CAL PDZ FP-1 inactive, SR-BI uptake up inactive, SR-BI DiI inh 81.2 and ATG4B inh inactive.
COC(=O)c1cc(C(=O)c2c(C)cc3ccccn23)cc([N+](=O)[O-])c1 was read as CAL PDZ FP-1 inactive, CAL PDZ FP-2 inactive and ATG4B inh inactive.
COc1ccc(OCCOC(=O)CCS(=O)(=O)c2ccc(C)cc2)cc1 was read as CAL PDZ FP-1 inactive, CAL PDZ FP-2 inactive, SR-BI uptake up inactive, SR-BI DiI inh inactive and ATG4B inh inactive.
For Cc1cccc(OCC(=O)NCCCNC(=O)c2ccco2)c1 the results were CAL PDZ FP-1 inactive, CAL PDZ FP-2 inactive and ATG4B inh inactive.
Screening Cc1c(Cl)cccc1Nc1ncccc1C(=O)O returned CAL PDZ FP-1 inactive, CAL PDZ FP-2 inactive, SR-BI uptake up inactive, SR-BI DiI inh inactive and ATG4B inh inactive.
For COc1ccc(/C=C2\SC(=S)N(CC(=O)OCC(=O)Nc3ccc(C)cc3Cl)C2=O)cc1 the results were CAL PDZ FP-1 inactive, CAL PDZ FP-2 inactive, SR-BI uptake up inactive, SR-BI DiI inh inactive and ATG4B inh inactive.
